{"source": "ChEMBL document CHEMBL1136741", "about": "“Role of the glycopeptide framework in the antibacterial activity of hydrophobic derivatives of glycopeptide antibiotics” (2003)", "key": {"Enterococcus faecalis [1]": {"tested_on": "Enterococcus faecalis", "assay": "Antibacterial activity against glycopeptide resistant Enterococcus faecalis 560 strain", "format": "functional", "in_short": "(§1)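 MIC by broth microdilution in Mueller Hinton broth following NCCLS procedures. Compounds were dissolved in 10% DMSO in water, then diluted in broth. Final DMSO was 1.28% at 128 µg/mL antibiotic down to 0.0013% at 0.13 µg/mL. Repeat determinations were usually identical and always within 2-fold.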"}, "[2]": {"tested_on": "Staphylococcus epidermidis", "assay": "Antibacterial activity against Staphylococcus epidermis 533 strain", "format": "functional"}, "[3]": {"tested_on": "Staphylococcus haemolyticus", "assay": "Antibacterial activity against Staphylococcus haemolyticus 602 strain"}, "Enterococcus faecalis [4]": {"tested_on": "Enterococcus faecalis", "assay": "Antibacterial activity against glycopeptide susceptible Enterococcus faecalis 559 strain", "format": "functional", "in_short": "(§2)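 MIC by broth microdilution in Mueller Hinton broth following NCCLS procedures. Compounds dissolved in 10% DMSO in water, then diluted in broth; test range 128 to 0.13 µg/mL, final DMSO 1.28% to 0.0013% accordingly. Repeat determinations usually identical and always within 2-fold. Strain 533 is a clinical isolate; strain 602 is a clinical S. haemoliticus isolate.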"}, "Staphylococcus aureus [5]": {"tested_on": "Staphylococcus aureus", "assay": "Antibacterial activity against glycopeptide intermediate resistant Staphylococcus aureus 3798 strain", "format": "functional", "in_short": "as §1"}, "Enterococcus faecium [6]": {"tested_on": "Enterococcus faecium", "assay": "Antibacterial activity against glycopeptide resistant Enterococcus faecium 569 strain", "format": "functional", "in_short": "as §1"}, "Staphylococcus aureus [7]": {"tested_on": "Staphylococcus aureus", "assay": "Antibacterial activity against glycopeptide intermediate resistant Staphylococcus aureus 3797 strain", "format": "functional", "in_short": "as §1"}, "Enterococcus faecium [8]": {"tested_on": "Enterococcus faecium", "assay": "Antibacterial activity against glycopeptide susceptible Enterococcus faecium 568 strain", "format": "functional", "in_short": "as §2"}}}
{"smiles": "CCCCCCCCCCNC(=O)[C@H]1NC(=O)[C@H]2NC(=O)[C@H](NC(=O)[C@@H]3NC(=O)[C@H](CC(N)=O)NC(=O)[C@H](NC(=O)[C@@H](CC(C)C)NC)[C@H](O)c4ccc(c(Cl)c4)Oc4cc3cc(c4O[C@@H]3O[C@H](CO)[C@@H](O)[C@H](O)[C@H]3O[C@H]3C[C@](C)(N)C(O)[C@H](C)O3)Oc3ccc(cc3Cl)[C@H]2O)c2ccc(O)c(c2)-c2c(O)cc(O)cc21", "note": "(some centres not stated)", "values": [{"measurement": "MIC", "setting": "Enterococcus faecalis [1]", "result": 8, "unit": "µg/mL"}, {"measurement": "MIC", "setting": "[2]", "result": 0.5, "unit": "µg/mL"}, {"measurement": "MIC", "setting": "[3]", "result": 1, "unit": "µg/mL"}, {"measurement": "MIC", "setting": "Enterococcus faecalis [4]", "result": 0.5, "unit": "µg/mL"}, {"measurement": "MIC", "setting": "Staphylococcus aureus [5]", "result": 1, "unit": "µg/mL"}, {"measurement": "MIC", "setting": "Enterococcus faecium [6]", "result": 8, "unit": "µg/mL"}, {"measurement": "MIC", "setting": "Staphylococcus aureus [7]", "result": 1, "unit": "µg/mL"}, {"measurement": "MIC", "setting": "Enterococcus faecium [8]", "result": 0.5, "unit": "µg/mL"}]}
{"smiles": "CCCCCCCCCCNC(=O)[C@H]1NC(=O)[C@H]2NC(=O)[C@H](NC(=O)[C@@H]3NC(=O)[C@H]4NC(=O)[C@@H](Cc5ccc(c(Cl)c5)Oc5cc3cc(c5O)Oc3ccc(cc3Cl)[C@H]2O)NC(=O)[C@H](N)c2ccc(O)c(c2)Oc2cc(O)cc4c2)c2ccc(O)c(c2)-c2c(O)cc(O)cc21", "values": [{"measurement": "MIC", "setting": "Enterococcus faecalis [1]", "result": 4, "unit": "µg/mL"}, {"measurement": "MIC", "setting": "[2]", "result": 0.13, "unit": "µg/mL"}, {"measurement": "MIC", "setting": "[3]", "result": 0.5, "unit": "µg/mL"}, {"measurement": "MIC", "setting": "Enterococcus faecalis [4]", "result": 0.5, "unit": "µg/mL"}, {"measurement": "MIC", "setting": "Staphylococcus aureus [5]", "result": 1, "unit": "µg/mL"}, {"measurement": "MIC", "setting": "Enterococcus faecium [6]", "result": 4, "unit": "µg/mL"}, {"measurement": "MIC", "setting": "Staphylococcus aureus [7]", "result": 1, "unit": "µg/mL"}, {"measurement": "MIC", "setting": "Enterococcus faecium [8]", "result": 0.25, "unit": "µg/mL"}]}
{"smiles": "CC(=O)N[C@@H]1[C@H](O[C@@H]2c3ccc(c(Cl)c3)Oc3cc(cc(Oc4ccc(C[C@@H](N)CO)cc4Cl)c3O)[C@@H](N)C(=O)N[C@H]3C(=O)N[C@@H]2C(=O)N[C@H](C(=O)O)c2cc(O)cc(O[C@H]4O[C@H](CO)[C@@H](O)[C@@H](O)[C@@H]4O)c2-c2cc3ccc2O)O[C@@H](CO)[C@@H](O)[C@@H]1O", "values": [{"measurement": "MIC", "setting": "Enterococcus faecalis [1]", "result": "> 128", "unit": "µg/mL"}, {"measurement": "MIC", "setting": "[2]", "result": 64, "unit": "µg/mL"}, {"measurement": "MIC", "setting": "[3]", "result": 64, "unit": "µg/mL"}, {"measurement": "MIC", "setting": "Enterococcus faecalis [4]", "result": 64, "unit": "µg/mL"}, {"measurement": "MIC", "setting": "Staphylococcus aureus [5]", "result": "> 64", "unit": "µg/mL"}, {"measurement": "MIC", "setting": "Enterococcus faecium [6]", "result": "> 128", "unit": "µg/mL"}, {"measurement": "MIC", "setting": "Staphylococcus aureus [7]", "result": "> 64", "unit": "µg/mL"}, {"measurement": "MIC", "setting": "Enterococcus faecium [8]", "result": 32, "unit": "µg/mL"}]}
{"smiles": "N[C@H]1C(=O)N[C@@H]2Cc3ccc(c(Cl)c3)Oc3cc4cc(c3O)Oc3ccc(cc3Cl)[C@@H](O)[C@@H]3NC(=O)[C@H](NC(=O)[C@@H]4NC(=O)[C@@H](NC2=O)c2cc(O)cc(c2)Oc2cc1ccc2O)c1ccc(O)c(c1)-c1c(O)cc(O)cc1[C@@H](C(=O)NCc1ccc(-c2ccc(Cl)cc2)cc1)NC3=O", "values": [{"measurement": "MIC", "setting": "Enterococcus faecalis [1]", "result": 8, "unit": "µg/mL"}, {"measurement": "MIC", "setting": "[2]", "result": 0.13, "unit": "µg/mL"}, {"measurement": "MIC", "setting": "[3]", "result": 0.13, "unit": "µg/mL"}, {"measurement": "MIC", "setting": "Enterococcus faecalis [4]", "result": 0.25, "unit": "µg/mL"}, {"measurement": "MIC", "setting": "Staphylococcus aureus [5]", "result": 1, "unit": "µg/mL"}, {"measurement": "MIC", "setting": "Enterococcus faecium [6]", "result": 4, "unit": "µg/mL"}, {"measurement": "MIC", "setting": "Staphylococcus aureus [7]", "result": 1, "unit": "µg/mL"}, {"measurement": "MIC", "setting": "Enterococcus faecium [8]", "result": 0.25, "unit": "µg/mL"}]}
{"smiles": "NC(=O)C[C@@H]1NC(=O)[C@H](N)[C@H](O)c2ccc(c(Cl)c2)Oc2cc3cc(c2O)Oc2ccc(cc2)[C@@H](O)[C@@H]2NC(=O)[C@H](NC(=O)[C@@H]3NC1=O)c1ccc(O)c(c1)-c1c(O)cc(O)cc1[C@@H](C(=O)O)NC2=O", "values": [{"measurement": "MIC", "setting": "[2]", "result": "> 128", "unit": "µg/mL"}, {"measurement": "MIC", "setting": "[3]", "result": "> 128", "unit": "µg/mL"}, {"measurement": "MIC", "setting": "Enterococcus faecalis [4]", "result": "> 128", "unit": "µg/mL"}, {"measurement": "MIC", "setting": "Staphylococcus aureus [5]", "result": "> 128", "unit": "µg/mL"}, {"measurement": "MIC", "setting": "Staphylococcus aureus [7]", "result": "> 128", "unit": "µg/mL"}, {"measurement": "MIC", "setting": "Enterococcus faecium [8]", "result": "> 128", "unit": "µg/mL"}]}
{"smiles": "C[C@@H]1O[C@@H](O[C@H]2[C@H](Oc3c4cc5cc3Oc3ccc(cc3Cl)[C@@H](O)[C@@H](N)C(=O)N[C@@H](CC(N)=O)C(=O)N[C@H]5C(=O)N[C@H]3C(=O)N[C@H](C(=O)N[C@H](C(=O)NCc5ccc(-c6ccc(Cl)cc6)cc5)c5cc(O)cc(O)c5-c5cc3ccc5O)[C@H](O[C@H]3C[C@](C)(N)[C@@H](O)[C@H](C)O3)c3ccc(cc3)O4)O[C@H](CO)[C@@H](O)[C@@H]2O)C[C@](C)(N)[C@H]1O", "values": [{"measurement": "MIC", "setting": "Enterococcus faecalis [1]", "result": 4, "unit": "µg/mL"}, {"measurement": "MIC", "setting": "[2]", "result": 4, "unit": "µg/mL"}, {"measurement": "MIC", "setting": "[3]", "result": 4, "unit": "µg/mL"}, {"measurement": "MIC", "setting": "Enterococcus faecalis [4]", "result": 4, "unit": "µg/mL"}, {"measurement": "MIC", "setting": "Staphylococcus aureus [5]", "result": 8, "unit": "µg/mL"}, {"measurement": "MIC", "setting": "Enterococcus faecium [6]", "result": 2, "unit": "µg/mL"}, {"measurement": "MIC", "setting": "Staphylococcus aureus [7]", "result": 8, "unit": "µg/mL"}, {"measurement": "MIC", "setting": "Enterococcus faecium [8]", "result": 4, "unit": "µg/mL"}]}
{"smiles": "CCCCCCCCCCNC(=O)[C@H]1NC(=O)[C@H]2NC(=O)[C@H](NC(=O)[C@H](N)c3cc(Oc4ccc(C[C@@H](N)CO)cc4Cl)c(O)c(c3)Oc3ccc(cc3Cl)[C@H]2O[C@@H]2O[C@@H](CO)[C@@H](O)[C@H](O)[C@@H]2NC(C)=O)c2ccc(O)c(c2)-c2c(O[C@H]3O[C@H](CO)[C@@H](O)[C@@H](O)[C@@H]3O)cc(O)cc21", "values": [{"measurement": "MIC", "setting": "Enterococcus faecalis [1]", "result": 64, "unit": "µg/mL"}, {"measurement": "MIC", "setting": "[2]", "result": 16, "unit": "µg/mL"}, {"measurement": "MIC", "setting": "[3]", "result": 32, "unit": "µg/mL"}, {"measurement": "MIC", "setting": "Enterococcus faecalis [4]", "result": 16, "unit": "µg/mL"}, {"measurement": "MIC", "setting": "Staphylococcus aureus [5]", "result": 16, "unit": "µg/mL"}, {"measurement": "MIC", "setting": "Enterococcus faecium [6]", "result": 16, "unit": "µg/mL"}, {"measurement": "MIC", "setting": "Staphylococcus aureus [7]", "result": 32, "unit": "µg/mL"}, {"measurement": "MIC", "setting": "Enterococcus faecium [8]", "result": 16, "unit": "µg/mL"}]}
{"smiles": "CCCCCCCCCCNC(=O)[C@H]1NC(=O)[C@H]2NC(=O)[C@H](NC(=O)[C@@H]3NC(=O)[C@H](CC(N)=O)NC(=O)[C@H](NC(=O)[C@@H](CC(C)C)NC)[C@H](O)c4ccc(c(Cl)c4)Oc4cc3cc(c4O)Oc3ccc(cc3)[C@H]2O)c2ccc(O)c(c2)-c2c(O)cc(O)cc21", "values": [{"measurement": "MIC", "setting": "Enterococcus faecalis [1]", "result": 4, "unit": "µg/mL"}, {"measurement": "MIC", "setting": "[2]", "result": 4, "unit": "µg/mL"}, {"measurement": "MIC", "setting": "[3]", "result": 4, "unit": "µg/mL"}, {"measurement": "MIC", "setting": "Enterococcus faecalis [4]", "result": 4, "unit": "µg/mL"}, {"measurement": "MIC", "setting": "Staphylococcus aureus [5]", "result": 4, "unit": "µg/mL"}, {"measurement": "MIC", "setting": "Enterococcus faecium [6]", "result": 4, "unit": "µg/mL"}, {"measurement": "MIC", "setting": "Staphylococcus aureus [7]", "result": 4, "unit": "µg/mL"}, {"measurement": "MIC", "setting": "Enterococcus faecium [8]", "result": 4, "unit": "µg/mL"}]}
